Measured values taken from publication PMC10159923 (Lab on a chip, 2023).
Each block holds one substance with its values, some of them ahead of it.

Columns and labels:
PAR1 = target: T1, PAR1 (Homo sapiens, UniProt P25116); assay: MEIRS cellular response of A431 cells to PAR1 activating peptide; assay type: cell-based
T1 sequence (P25116 22-425): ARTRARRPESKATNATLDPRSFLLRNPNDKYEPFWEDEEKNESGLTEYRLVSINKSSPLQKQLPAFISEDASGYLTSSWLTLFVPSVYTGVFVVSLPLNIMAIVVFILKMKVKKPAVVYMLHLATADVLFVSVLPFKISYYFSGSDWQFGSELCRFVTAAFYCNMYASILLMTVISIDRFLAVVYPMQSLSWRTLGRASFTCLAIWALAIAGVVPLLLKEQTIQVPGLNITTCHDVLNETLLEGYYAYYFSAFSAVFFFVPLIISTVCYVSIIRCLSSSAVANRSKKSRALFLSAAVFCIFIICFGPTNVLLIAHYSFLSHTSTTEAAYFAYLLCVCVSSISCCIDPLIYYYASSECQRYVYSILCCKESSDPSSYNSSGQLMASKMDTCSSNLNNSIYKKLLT
Outline: (§1)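 A431 cells (ATCC, passage <15) were seeded at ~500,000/mL in DMEM + 10% FBS on fibronectin-coated (10 μg/mL) metasurface wells and incubated overnight. Medium was then swapped to L15 + 1% antibiotic-antimycotic. One baseline spectrum preceded manual addition of peptide in L15. FTIR reflectance was taken at room temperature, every 4 min per well, for 1 h. Spectra were differenced from t = 0, and first-PC signals were extracted from the protein, plasmonic and lipid windows (mean ± standard error, n = 4).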

PAR1/PAR2 = assay: MEIRS cellular response of A431 cells to PAR peptides / control peptide; assay type: cell-based, human
Outline: as §1

[1] = system: cells (cell type not given); settings: among others, including collagen and PDL; cited from earlier work
A431 cells = assay: Phase contrast imaging of cell spreading on coated metasurfaces; assay type: cell-based, human; settings: Fig. S2

duration of gradual decrease in cellular signal back to baseline level (PAR1; MEIRS PC1 signal, after peak): about 30 min | time of cellular signal peak after peptide addition (PAR1; MEIRS PC1 signal, Δt = 4 min, n = 4): 8 to 12 min | initial change in cellular signal on addition of peptide (PAR1; as soon as the peptides were added): rapid increase in the cellular signal
Substance: SFLLR-NH2
course of cellular signal after maximal point (PAR1; MEIRS PC1 signal): decreased right after the maximal point was reached | peak amplitude of cellular signal (SFLLR vs SLIGKV) (PAR1/PAR2; 100 μM): similar

Substance: VKGILS-NH2
cellular response to control peptide (PAR1/PAR2; MEIRS PC1 signal, n = 4): very little response from the cells

Substance: fibronectin
best coating material by electric impedance [1]: often the best coating material | cell spreading, phase contrast morphology (A431 cells): cells spread well
